Bioassay records as filed in PubChem BioAssay.
Rows were chosen to be rich in hits. Some 2.1% of all compounds tested hit in one or more screens of this group.
RanGTP-Impb inh: inhibitors of RanGTP-importin-beta interaction, primary screen, biochemical, FRET, CFP-Ran, YFP-importin-beta, homogeneous. Ran GTPase (GTP-bound) - importin-beta complex. cell-free CFP-Ran/YFP-importin-beta FRET ratio. inhibition, % (no concentration beside the values). 300,000 tested, 1.1% active. AID 2216, 2009;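 active means more than half of the replicate wells show a fall in the fluorescence ratio signal beyond about 16%, limit read from the data, passing the limit was not always enough; inconclusive means exactly half of the replicate wells pass the set limit; inactive means fewer than half of replicates pass the limit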;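 further: 0% = DMSO wells and 100% = Ran loaded with GDP instead of GTP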
Runt-CBFb FRET: inhibitors of RUNX1 Runt–CBFb binding, primary screen, biochemical, FRET, Cerulean-Runt, Venus-CBFb, uHTS | inhibition, % at 20 µM | 220,000 tested, 0.46% active | Runt-related transcription factor 1 (Homo sapiens) + Core-binding factor subunit beta … | Cerulean-Runt/Venus-CBFb FRET ratio 530/480, 1 h;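 active means inhibition over about 50% at 20 µM in the single-dose screen, limit read from the data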;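 further: 0% = DMSO wells and 100% = excess unlabeled CBFb competitor control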
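Buffer or medium: Tris pH 7.5 buffer with BSA. Assay system: Cerulean-labeled Runt domain protein. Amount: each fluorescent fusion protein 100 nM. Read-out basis: loss of energy transfer signal. Incubation: 1 h compound exposure, room temperature. Probe or stimulus: Venus-CBFb binding partner, 100 nM. Detection: FRET, excitation 422 nm, emission at 530 and 480 nm.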
m-calpain inh: inhibitors of pig calpain II, primary screen, biochemical, fluorogenic peptide substrate, 1536-well. purified calpain II, 30 min. inhibition, % at 16 µM. 220,000 tested, 0.37% active;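 active means inhibition above about 50%, limit read from the data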
Runt-SMMHC FRET: inhibitors of RUNX1 Runt–CBFb-SMMHC binding, primary screen, biochemical, FRET, Cerulean-Runt, Venus-CBFb-SMMHC, uHTS; Runt-related transcription factor 1 (Homo sapiens) + Core-binding factor subunit beta …; 220,000 tested, 0.74% active; inhibition, % at 20 µM; Cerulean-Runt/Venus-CBFb-SMMHC FRET ratio 530/480, 1 h;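 active means mean inhibition across duplicate retests at 20 µM reaching about 50%, limit read from the data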;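 further: 0% = DMSO wells and 100% = wells with excess untagged CBFb-SMMHC; inhibitors lower the FRET ratio by blocking Runt binding to CBFb-SMMHC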
FAS-TE inh: FAS thioesterase domain inhibitors, primary screen, biochemical, fluorescence intensity, uHTS; Fatty acid synthase (Homo sapiens), P49327; recombinant FAS-TE, OMFH fluorogenic substrate, fluorescence endpoint; inhibition, % at 15 µM; 360,000 tested, 0.67% active; AID 602261, 2012;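 active means compounds whose normalised, plate-corrected inhibition of enzyme fluorescence in the single-dose primary screen is 50% or more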;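 further: 0% = DMSO with enzyme and 100% = substrate without enzyme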
YIC counter: YIC intramolecular FRET probe signal interference, dose response, counter-screen for RanGTP-importin-beta inhibitor project, biochemical, fluorescence FRET; shares compounds with RanGTP-Impb inh; 1,000 tested, 40% active; Purified YIC probe, intramolecular FRET ratio YFP/CFP; AID 435026, 2010; IC50, µM;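 active means fitted half-maximal inhibitory concentration no more than tenfold above the top dose tested; inconclusive means flat fit with 30 to 70% activity, or poor fit; inactive means half-maximal concentration beyond tenfold above the top dose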
Starred values were filed as active, the others as inactive; i = inactive; u = inconclusive; x = no result shown; ! = not confirmed by another sample.

SMILES	RanGTP-Impb inh	Runt-CBFb FRET	m-calpain inh	Runt-SMMHC FRET	FAS-TE inh	YIC counter
COc1cc(C2C(C#N)=C(N)N(N(C)C)C3=C2C(=O)CC(C)(C)C3)cc(OC)c1OC (stereo unspecified)	3.1	x	x	x	-3.7	x
CCN(CC)S(=O)(=O)c1ccc(/C=C/C(=O)Nc2ccc(F)cc2F)cc1	20.8*	0.0	20.6	0.5	10.1	>50
COc1ccc(CNC(=O)C/C(C)=N/NC(=O)COc2ccc(C)cc2Br)cc1	3.5	-5.6	-15.2	-2.7	4.6	x
COC(=O)C1=CN(Cc2ccccc2)C=C(C(=O)OC)C1c1ccc(O)c(OC)c1	28.4*	x	x	x	1.3	>50
O=C1NC[C@@H](Cc2ccc(O)cc2)N(CCCCC2CCCCC2)C1=O	x	x	x	x	1.4	x
COC(=O)c1cc(=O)n2c(sc3ccccc32)c1C#N	44.8*	66.3*	-166.1	88.1*	-2.6	4.11*
Cc1ccc(S(=O)(=O)CC(=O)N(CCCN(C)C)c2nc3ccc(C)cc3s2)cc1	21.0*	x	x	x	-2.8	>50
O=S(=O)(Cc1ccc(Cl)cc1)Nc1ccc2c(c1)OCO2	19.0*	-1.0	-12.6	28.0	3.4	>50
Cc1cc(NC(=O)CCC(=O)N(c2ccccc2)C(C)C(=O)NC2CCCC2)no1 (stereo unspecified)	-0.2	x	x	x	-9.0	x
O=C(CC(=O)N/N=C\c1ccccc1)NCCc1ccccc1	2.5	x	x	x	-1.7	x
COC(=O)[C@@H]1[C@H]2C[C@H]3c4[nH]c5ccccc5c4CCN3C[C@@H]2CC[C@@H]1O	26.2*!	x	x	x	1.0	>50
Cc1ccc2cc(C#N)c(N3CCCC3)nc2c1C	26.1*	17.9	x	53.3*	4.4	5.28*
COCCNC(=O)C1(C)CCCN(C(=O)c2ccc3snnc3c2)C1 (stereo unspecified)	x	x	x	x	-5.1	x
CCOCCCn1c(=N)c(C(=O)NCc2ccc3c(c2)OCO3)cc2c(=O)n3cccc(C)c3nc21	29.2*	60.5*	6.8	163.0*	-0.2	18*
Cc1cc(Cl)ccc1C(=O)C1CCCN(C(=O)c2n[nH]c3c2CCCC3)C1 (stereo unspecified)	20.7*	-1.9	-5.4	1.2	0.4	>50
CNS(=O)(=O)c1cccc(C(=O)OCC(=O)N2CC(C)OC(C)C2)c1 (stereo unspecified)	1.1	x	x	x	-3.3	x
CCOC(=O)N1CCN(/C=C(\C#N)c2nc3ccccc3s2)CC1	20.6*	-1.8	0.7	-2.4	-36.3	>50
Cc1cc(C)nc(SCC(=O)c2ccc(F)cc2F)n1	3.3	x	x	x	0.2	x
Cn1c(=O)c2c(ncn2CCOc2ccc(F)cc2)n(C)c1=O	16.4*	x	x	x	-0.5	>50
C=CCC[C@H](Cc1ccc(F)cc1)C(=O)OC[C@@H](NC(=O)[C@H](CC=C)CC(=O)NCCO)C(C)(C)C	x	x	x	x	8.8	x
Cc1ccc(SCCNC(=O)/C=C/c2ccc([N+](=O)[O-])cc2)cc1	-3.4	0.5	33.3	-1.0	33.6	x
CCOC(=O)N1CCN(c2cc(=O)n(Cc3ccc(F)cc3)c(=O)[nH]2)CC1	25.8*	-2.0	-13.3	-0.6	-11.4	>50
CCOC(=O)C1(Cc2cccc(OC)c2)CCN(Cc2cnc(N)nc2)CC1	11.2	1.4	-28.6	-0.4	-5.4	x
C=CCNc1nc2cc(-c3cccc(Cl)c3)sc2c(=O)n1C	x	x	x	x	6.9	x
COc1ccc(NC(=O)c2cc3ccc(O)cc3o/c2=N\O)cc1	28.2*	x	x	x	-82.6	50.7*
SMILES	RanGTP-Impb inh	Runt-CBFb FRET	m-calpain inh	Runt-SMMHC FRET	FAS-TE inh	YIC counter
CNC(=S)Nc1ccc(C(N)=O)cc1	27.3*	2.2	18.0	-5.6	-3.1	>50
Cc1nn(C(=O)c2ccco2)c(C)c1CN1C(=O)c2ccccc2C1=O	19.8*	-1.0	29.2	-8.4	11.2	>50
Cc1ccc(N2C(=O)c3cccc4cccc(c34)C2=O)cc1	-1.4	-1.5	-21.6	-0.3	-3.4	x
CCC(=O)N(CC(=O)Nc1sc(C)c(C)c1C(N)=O)C1CCCC1	21.6*	1.2	7.1	2.3	-5.0	>50
Cc1ccc(O)c(CCc2ccc(O)cc2)n1	4.0	0.2	-35.9	1.6	-2.0	x
O=C(CNS(=O)(=O)c1ccccc1)OCC(=O)c1c[nH]c2ccccc12	x	x	x	x	-2.3	x
O=c1cc(N2CCN(Cc3ccccc3)CC2)[nH]c(=O)n1-c1ccc(Br)cc1	31.1*	3.2	14.4	0.0	-9.0	>50
CN(Cc1cnc2nc(N)nc(N)c2n1)c1ccc(C(=O)N[C@@H](CCC(=O)O)C(=O)O)cc1	23.3*	x	x	x	-4.3	>50
CCOC(=O)C1CCCN(Cc2c(C(=O)N3CCOCC3)nc3ccccn23)C1 (stereo unspecified)	-3.4	0.9	-21.5	0.3	-0.9	x
CCN(CC)CCCNC(=S)N(Cc1cccs1)Cc1cc2cc3c(cc2[nH]c1=O)OCCO3	22.1*	-2.3	-118.4	-0.3	-4.6	>50
CCOC(=O)c1sc2c(c1C)c(=O)n(CCO)c(=O)n2Cc1ccccc1	9.4	x	x	x	6.7	x
Cc1ccc(Cn2c(SC3CCOC3=O)nc3ccccc3c2=O)cc1 (stereo unspecified)	2.2	1.9	-0.5	-1.0	15.5	x
Cc1ccc(OCC(=O)NNc2c3ccccc3nc3ccccc23)cc1	36.2*	4.8	8.6	23.8	14.2	>50
CCCCn1c(CNC(C)=O)nc2ccccc21	0.6	2.5	-13.0	-1.2	-6.0	x
CC(OC(=O)CNC(=O)c1ccc(Cl)cc1)C(=O)NC1CCCCC1C (stereo unspecified)	2.9	x	x	x	-2.4	x
C/C(=N\NC(=S)NCc1ccccc1)c1cccc(Br)c1	46.1*	0.5	21.8	-3.9	34.1	>50
O=C(Nc1cc2c3c(c1)CC(=O)N3CCC2)C1CC1	4.1	x	x	x	-6.5	x
O=C(CSc1nc(C(F)(F)F)cc(=O)[nH]1)NCc1ccc2c(c1)OCO2	0.9	x	x	x	-4.4	x
CCCc1n(CC(O)COC2CCCCC2)c2ccccc2[n+]1C (stereo unspecified)	0.2	x	-16.2	x	-4.1	x
N#Cc1cc2cc3c(cc2nc1N1CCOCC1)OCO3	38.5*	96.9*	-452.9	108.7*	-3.9	9.02*
Cc1cc(S(=O)(=O)N2CCN(c3c(C)cccc3C)CC2)ccc1F	22.0*	1.0	12.6	-4.7	22.0	>50
CCOc1ccc(C)cc1S(=O)(=O)Nc1ccc(Cl)cn1	18.6*	-1.8	6.1	3.4	-1.9	>50
